Bioassay records (PubChem)
Most compounds without a hit are left out; they make up all but 9.2% or so of the library.
Dynein cargo inh = dynein cargo transport inhibition; 3617.4 mouse cells, GR-EGFP nuclear translocation imaging; test concentration mostly 20 µM; stimulated with dexamethasone, 1 µM; hits give low values; z-score, hits read low; 220,000 tested, 0.47% active;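 active = plate z-score of nuclear minus cytoplasmic receptor signal below a set negative limit, without overly bright fluorescence or cell loss, cut at about -3.5 in these data, passing the limit was not always enough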;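 also: z-score of nuclear minus cytoplasmic ring GR-EGFP intensity difference per well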
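medium = tetracycline-free induction medium containing charcoal-stripped FBS | probe or stimulus = dexamethasone, 1.0 µM final | timing = 48 h induction, then 1 h compound, then 30 min agonist, 37 °C | detection = automated 10x imaging of fixed Hoechst-stained cells | read-out basis = nuclear versus cytoplasmic GR-EGFP signal, averaged per well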
HCT116 PTEN-null = suppresses growth of cells with PTEN deletion. HCT116 PTEN-null viability, CellTiter-Glo, 60 h; hits give low values. viability, % at 10 µM. 140,000 tested, 1.2% active. AID 827;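 active = viability at or below a set limit, 4 SD under the median of all tested compounds, cut at about 3.7% in these data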;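 also: PTEN knockout HCT116 line with beta catenin targeted HCT116 as companion control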
HCT116 bCat-KO = beta-catenin-lacking colon tumor cell growth suppression; HCT116 beta-catenin knockout viability, CellTiter-Glo, 60 h; hits give low values; viability, % at 10 µM; 140,000 tested, 1.5% active;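 active = viability at or under a set limit, the compound median less 4 SD, cut at about 6% in these data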;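 also: 0% = Hyamine 1622 control at 20 µM and 100% = untreated cell control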
L major viab = inhibitors of Leishmania major promastigote growth; inhibition, % at 10 µM; Leishmania major promastigotes, resazurin fluorescence viability; 200,000 tested, 9% active; in the data active = inhibition above about 50%;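 also: promastigotes grown with compound for 44 hours at 28 °C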
Autophagy HCS = alters autophagy in cells; calls only at 10 µM (by protocol); MEF GFP-LC3 puncta imaging; test concentration mostly 10 µM; 190,000 tested, 0.98% active;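 active = percentage of spot-positive cells more than 3 SD above its plate mean, without a fluorescence outlier flag or 80% toxicity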;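 also: spot-positive cell cutoff set from DMSO-treated cells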
* = called active by the depositor; i = inactive; nt = not tested or not shown; + = active, no number.

SMILES	Dynein cargo inh	HCT116 PTEN-null	HCT116 bCat-KO	L major viab	Autophagy HCS
CCCCN1C(=O)Cc2c1nc(N)c1c(N)nc(N(CCC)CCC)c(C#N)c21	-1.4	31	47	3	+
Cc1csc(NC(=O)CSc2nnc(NC(=O)COc3ccccc3)s2)n1	-0.92	101	92	51*	i
CC(C)C(=O)NNC(=O)c1csc(-c2cccs2)n1	0.028	nt	nt	nt	nt
O=C(c1ccc(Oc2ccc(C(F)(F)F)cc2[N+](=O)[O-])cc1)N1CCOCC1	-0.95	93	89	55*	i
O=C(NCCc1ccccc1)c1cc(=O)[nH]c2ccccc12	1.1	nt	nt	-3	i
COc1ccc(Nc2nc(-c3cccs3)nc3ccccc23)cc1	-0.0027	60	62	40	i
C=CCNC(=S)N(C1CCCCC1)C1CCCCC1	-0.52	nt	nt	5	i
Cc1ccc(-n2c(N)c(S(=O)(=O)c3ccccc3)c3nc4ccccc4nc32)cc1	-0.43	nt	nt	57*	i
Cn1cnc(S(=O)(=O)N2CCN(c3ccc(F)cc3)CC2)c1	0.52	nt	nt	nt	nt
Cc1cc(C)c(C#N)c(Sc2nnnn2-c2ccccc2)n1	0.14	104	99	-5	nt
Cc1nnsc1S(=O)(=O)Cc1ccccc1C(F)(F)F	-0.81	nt	nt	-3	i
COc1ccc(-n2cc(CNCC3CCOCC3)c(-c3cccc(F)c3)n2)cc1	0.22	nt	nt	87*	i
CC1(C)Cc2c(c(N3CCOCC3)nc3snc(Br)c23)CO1	-0.95	81	97	20	i
O=C(CN(C1CC1)S(=O)(=O)c1ccc(S(=O)(=O)NC2CCCCC2)cc1)Nc1ccccc1	-0.11	66	62	100*	i
Cc1noc(NS(=O)(=O)c2ccc(NC(=O)CSc3nnc4c(n3)[nH]c3ccccc34)cc2)c1C	-0.14	94	102	57*	i
CCN(c1ccccc1)S(=O)(=O)c1ccc(Cl)c(C(=O)NCCc2ccc(OC)cc2)c1	0.18	85	89	89*	i
CC1=NN(c2ccccc2)C(=O)/C1=C/C=C/c1ccc(N(C)C)cc1	0.72	nt	nt	68*	i
COc1ccc(C(=O)N2CCC(N3CCN(c4ccccc4)CC3)CC2)cc1OC	-0.27	74	78	13	i
Cc1nc(CS(=O)(=O)c2ccc(Cl)cc2)cc(Sc2ccccc2Cl)n1	0.13	91	81	2	i
O=C1CC(c2cccc(Br)c2)C2=C(COC2=O)N1 (centres undefined)	-0.21	nt	nt	-4	i
O=C(CN(Cc1ccc(F)cc1)C(=O)C1CSC(=O)C1)NC1CCCCC1 (centres undefined)	-0.54	103	94	98*	i
CC(C)C(=O)Nc1ccccc1C(=O)OCC(=O)c1ccc2c(c1)OCCO2	0.92	84	81	5	i
CCOc1ccc(S(=O)(=O)NC2CCCCCC2)cc1	-0.78	nt	nt	-3	i
Cc1[nH]c2ccccc2c1C(=O)COC(=O)CCS(=O)(=O)c1ccccc1Cl	-0.71	101	88	60*	i
CN(C)CCCNC(=O)COc1ccc(Br)cc1Cl	-0.23	95	97	91*	i
SMILES	Dynein cargo inh	HCT116 PTEN-null	HCT116 bCat-KO	L major viab	Autophagy HCS
CCOC(=O)c1[nH]c2ccc(F)cc2c1NC(=O)CN1CCN(C/C=C/c2ccccc2)CC1	-0.79	48	56	99*	i
CC#CC#Cc1cccc(=O)o1	-1.1	nt	nt	nt	nt
CCC(Oc1ccccc1)C(=O)Nc1nc2ccccc2[nH]1 (centres undefined)	1.8	96	91	100*	i
COc1ccc(/C=C/c2nnc(NC(=O)CSc3ccc(Cl)cc3)s2)cc1	-0.33	62	74	-6	i
CCOC(=O)c1ccc(NC(=O)Nc2ccc3c4c(cccc24)C(=O)N3CC)cc1	0.49	34	36	14	+
Cc1nnc(NC(=O)CSc2nnc(-c3ccccc3)n2C)s1	-0.32	nt	nt	1	i
COc1ccc2sc3c(=O)[nH]c4ccccc4c3c2c1	-0.22	29	31	3	i
CC(Oc1ccc(NC(=O)c2ccco2)cc1)C(=O)N1c2ccccc2CC1C (centres undefined)	1.7	82	100	58*	i
C/C(N)=C(/C#N)C(=O)COC(=O)c1ccccc1Oc1ccccc1	0.38	nt	nt	29	i
